Values belong to the compound of their own block, whether it stands above or below them. Active and inactive are the calls of the source. No cut-off for these calls is given here.
Tests used:
L6 [1] = assay: Increase in 2-[3H]-deoxyglucose uptake in rat L6 cells at 10 uM after 16 hrs by scintillation counting analysis (reference value: 0%); assay type: functional
L6 [2] = assay: Increase in 2-[3H]-deoxyglucose uptake in rat L6 cells after 16 hrs by scintillation counting analysis; assay type: functional, cell-based
Outline: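 Dose–response in L6 myotubes: vehicle (DMSO) or compound at 5, 10, 25 µM for 16 h before glucose uptake measurement; rosiglitazone 10 µM as positive control. Expressed as fold stimulation over control; mean ± SE of three independent experiments, each in triplicate.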

L6 [3] = assay: Potentiation of insulin-stimulated 2-[3H]-deoxyglucose uptake in rat L6 cells at 10 uM treated for 16 hrs followed by incubation for 3 hrs in serum free medium and insulin stimulation for 20 mins by scintillation counting analysis; assay type: functional, cell-based
Outline: (§1)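 Cells (L6 myotubes, 3T3-L1 adipocytes or HepG2 hepatic cells) treated with compound (10 µM) for 16 h, last 3 h serum-free, with or without insulin (100 nM, 20 min) before glucose uptake. Reported as fold stimulation over basal control; mean ± SE of three independent experiments, each in triplicate.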

[4] = biological target: T1, Solute carrier family 2, facilitated glucose transporter member 4 (Rattus norvegicus) (UniProt P19357); assay: Induction of GLUT4 translocation to cell surface in rat L6-GLUT4myc cells at 10 uM treated for 16 hrs followed by incubation for 3 hrs in serum free medium and insulin stimulation for 20 mins; assay type: cell-based
T1 sequence (whole entry): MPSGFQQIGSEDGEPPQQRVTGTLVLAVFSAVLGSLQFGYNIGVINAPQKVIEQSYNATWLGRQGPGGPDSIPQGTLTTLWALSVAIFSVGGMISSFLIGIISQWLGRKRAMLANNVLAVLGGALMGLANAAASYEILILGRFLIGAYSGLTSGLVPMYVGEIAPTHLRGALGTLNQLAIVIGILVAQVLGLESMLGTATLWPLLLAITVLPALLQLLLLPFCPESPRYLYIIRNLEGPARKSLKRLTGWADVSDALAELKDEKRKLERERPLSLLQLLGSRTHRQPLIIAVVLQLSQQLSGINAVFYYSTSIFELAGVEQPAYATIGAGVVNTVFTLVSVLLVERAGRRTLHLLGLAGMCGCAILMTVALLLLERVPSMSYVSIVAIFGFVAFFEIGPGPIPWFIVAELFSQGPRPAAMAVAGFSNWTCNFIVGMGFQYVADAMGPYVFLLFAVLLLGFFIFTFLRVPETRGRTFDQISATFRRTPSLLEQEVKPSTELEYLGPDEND
Outline: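 L6-GLUT4myc myotubes given compound (10 µM) for 16 h, the final 3 h in serum-free medium; a subset stimulated with insulin (100 nM) for 20 min before measuring surface GLUT4myc. Fold over basal control; mean ± SE, three independent experiments in triplicate.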

[5] = biological target: 5'-AMP-activated protein kinase catalytic subunit alpha-1 (Rattus norvegicus) (UniProt P54645); assay: Effect on AMPK-alpha phosphorylation at Thr-172 residue in rat L6 cells at 10 uM after 16 hrs by immunoblot analysis; assay type: cell-based
5'-AMP-activated protein kinase catalytic subunit alpha-1 (Rattus norvegicus), sequence (P54645 whole entry): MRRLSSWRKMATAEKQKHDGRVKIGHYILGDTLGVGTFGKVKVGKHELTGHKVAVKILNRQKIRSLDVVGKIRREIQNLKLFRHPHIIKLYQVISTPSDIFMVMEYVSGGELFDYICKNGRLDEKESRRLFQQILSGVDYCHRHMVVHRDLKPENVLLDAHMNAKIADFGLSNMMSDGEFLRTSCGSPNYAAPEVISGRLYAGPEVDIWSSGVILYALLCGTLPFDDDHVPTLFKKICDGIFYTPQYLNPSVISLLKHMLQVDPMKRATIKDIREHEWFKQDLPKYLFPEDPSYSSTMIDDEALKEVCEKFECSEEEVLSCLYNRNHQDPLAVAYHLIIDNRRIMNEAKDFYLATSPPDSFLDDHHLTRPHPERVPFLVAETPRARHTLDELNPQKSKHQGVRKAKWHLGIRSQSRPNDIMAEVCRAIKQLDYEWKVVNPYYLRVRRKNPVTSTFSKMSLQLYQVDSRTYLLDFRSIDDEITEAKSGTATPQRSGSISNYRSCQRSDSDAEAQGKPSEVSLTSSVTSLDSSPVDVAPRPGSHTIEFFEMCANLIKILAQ
Outline: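 L6 myotubes exposed to compound (10 µM) for 16 h, then lysed; western blot for phospho-AMPK (Thr-172), quantified by densitometry relative to total AMPK. Mean ± SEM of three independent experiments.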

3T3-L1 = assay: Potentiation of insulin-stimulated 2-[3H]-deoxyglucose uptake in mouse 3T3L1 cells at 10 uM treated for 16 hrs followed by incubation for 3 hrs in serum free medium and insulin stimulation for 20 mins by scintillation counting analysis; assay type: functional, cell-based; outline: as §1
HepG2 = assay: Potentiation of insulin-stimulated 2-[3H]-deoxyglucose uptake in human HepG2 cells at 10 uM treated for 16 hrs followed by incubation for 3 hrs in serum free medium and insulin stimulation for 20 mins by scintillation counting analysis; assay type: functional, cell-based; outline: as §1
L6 [6] = assay: Increase in 2-[3H]-deoxyglucose uptake in rat L6 cells at 10 uM after 16 hrs by scintillation counting analysis relative to lupeol; assay type: functional
[7] = biological target: T2, Insulin receptor substrate 1 (Rattus norvegicus) (UniProt P35570); assay: Increase in IRS-1 phosphorylation in rat L6 cells at 10 uM treated for 16 hrs followed by incubation for 3 hrs in serum free medium and insulin stimulation for 20 mins by Western blot analysis; assay type: cell-based
T2 sequence (whole entry): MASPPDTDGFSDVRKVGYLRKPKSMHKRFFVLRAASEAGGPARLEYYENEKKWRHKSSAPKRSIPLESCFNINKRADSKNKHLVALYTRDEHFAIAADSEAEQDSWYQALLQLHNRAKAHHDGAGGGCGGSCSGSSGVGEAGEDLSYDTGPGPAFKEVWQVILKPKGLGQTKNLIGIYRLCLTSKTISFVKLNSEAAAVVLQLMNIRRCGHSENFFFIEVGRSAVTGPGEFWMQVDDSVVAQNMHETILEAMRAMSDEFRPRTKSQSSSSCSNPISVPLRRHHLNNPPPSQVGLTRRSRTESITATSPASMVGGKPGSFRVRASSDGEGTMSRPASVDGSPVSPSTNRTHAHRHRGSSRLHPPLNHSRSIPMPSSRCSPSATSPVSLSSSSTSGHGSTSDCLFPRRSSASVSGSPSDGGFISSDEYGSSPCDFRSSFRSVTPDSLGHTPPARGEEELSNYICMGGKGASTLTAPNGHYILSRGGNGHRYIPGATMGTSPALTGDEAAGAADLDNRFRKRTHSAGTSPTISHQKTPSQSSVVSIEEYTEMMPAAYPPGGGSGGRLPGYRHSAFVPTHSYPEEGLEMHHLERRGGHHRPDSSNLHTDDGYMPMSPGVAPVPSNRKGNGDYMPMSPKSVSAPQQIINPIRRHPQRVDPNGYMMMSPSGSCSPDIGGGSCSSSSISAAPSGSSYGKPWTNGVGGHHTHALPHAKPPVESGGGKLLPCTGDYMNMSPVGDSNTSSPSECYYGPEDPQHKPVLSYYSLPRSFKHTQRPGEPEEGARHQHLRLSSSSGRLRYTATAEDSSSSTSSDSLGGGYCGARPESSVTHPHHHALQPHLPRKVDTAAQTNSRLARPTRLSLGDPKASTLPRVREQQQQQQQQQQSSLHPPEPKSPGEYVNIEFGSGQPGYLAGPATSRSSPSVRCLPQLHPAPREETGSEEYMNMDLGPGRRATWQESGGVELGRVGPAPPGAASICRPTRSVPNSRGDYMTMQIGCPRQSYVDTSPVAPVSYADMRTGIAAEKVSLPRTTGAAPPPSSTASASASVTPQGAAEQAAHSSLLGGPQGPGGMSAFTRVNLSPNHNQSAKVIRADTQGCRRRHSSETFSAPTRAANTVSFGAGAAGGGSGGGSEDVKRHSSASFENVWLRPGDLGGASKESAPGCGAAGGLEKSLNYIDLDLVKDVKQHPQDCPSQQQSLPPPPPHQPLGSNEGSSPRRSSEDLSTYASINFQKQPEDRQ
Outline: (§2)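 L6 myotubes were exposed to compound (10 μM) for 16 h, serum-free for the last 3 h. One subset then received insulin (100 nM) for 20 min. Cells were lysed and equal protein amounts were western blotted. Densitometry gave pIRβ/IRβ, pIRS-1/IRS-1 and pAKT/AKT ratios. Three independent experiments, mean SEM.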

[8] = biological target: T2, Insulin receptor substrate 1 (Rattus norvegicus); assay: Increase in IRS-1-mediated Akt phosphorylation in rat L6 cells at 10 uM treated for 16 hrs followed by incubation for 3 hrs in serum free medium and insulin stimulation for 20 mins by Western blot analysis; assay type: cell-based; outline: as §2
[9] = biological target: Insulin receptor (Rattus norvegicus) (UniProt P15127); assay: Effect on IR-beta phosphorylation in rat L6 cells at 10 uM treated for 16 hrs followed by incubation for 3 hrs in serum free medium and insulin stimulation for 20 mins by Western blot analysis; assay type: cell-based; outline: as §2
Insulin receptor (Rattus norvegicus), sequence (P15127 27-759 limits assumed): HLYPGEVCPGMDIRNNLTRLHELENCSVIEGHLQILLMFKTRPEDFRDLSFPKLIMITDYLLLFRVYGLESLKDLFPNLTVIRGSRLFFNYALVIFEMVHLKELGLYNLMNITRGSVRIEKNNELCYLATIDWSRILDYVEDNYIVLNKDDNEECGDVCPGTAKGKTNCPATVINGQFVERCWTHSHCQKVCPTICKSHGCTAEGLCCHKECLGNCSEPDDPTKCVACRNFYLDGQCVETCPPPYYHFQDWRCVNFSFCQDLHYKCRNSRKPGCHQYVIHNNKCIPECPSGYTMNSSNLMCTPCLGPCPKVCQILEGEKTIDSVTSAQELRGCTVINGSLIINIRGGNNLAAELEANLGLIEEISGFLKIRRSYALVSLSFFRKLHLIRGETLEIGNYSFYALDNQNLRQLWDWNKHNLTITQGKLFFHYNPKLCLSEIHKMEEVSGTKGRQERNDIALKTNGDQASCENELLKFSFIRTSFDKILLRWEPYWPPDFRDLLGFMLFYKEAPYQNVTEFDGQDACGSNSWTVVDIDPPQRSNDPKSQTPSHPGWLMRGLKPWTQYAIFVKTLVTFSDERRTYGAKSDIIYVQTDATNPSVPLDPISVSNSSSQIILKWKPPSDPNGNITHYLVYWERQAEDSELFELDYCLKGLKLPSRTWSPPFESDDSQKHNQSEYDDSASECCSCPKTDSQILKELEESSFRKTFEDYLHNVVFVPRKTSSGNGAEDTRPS
Insulin receptor (Rattus norvegicus), sequence (P15127 764-1383 limits assumed): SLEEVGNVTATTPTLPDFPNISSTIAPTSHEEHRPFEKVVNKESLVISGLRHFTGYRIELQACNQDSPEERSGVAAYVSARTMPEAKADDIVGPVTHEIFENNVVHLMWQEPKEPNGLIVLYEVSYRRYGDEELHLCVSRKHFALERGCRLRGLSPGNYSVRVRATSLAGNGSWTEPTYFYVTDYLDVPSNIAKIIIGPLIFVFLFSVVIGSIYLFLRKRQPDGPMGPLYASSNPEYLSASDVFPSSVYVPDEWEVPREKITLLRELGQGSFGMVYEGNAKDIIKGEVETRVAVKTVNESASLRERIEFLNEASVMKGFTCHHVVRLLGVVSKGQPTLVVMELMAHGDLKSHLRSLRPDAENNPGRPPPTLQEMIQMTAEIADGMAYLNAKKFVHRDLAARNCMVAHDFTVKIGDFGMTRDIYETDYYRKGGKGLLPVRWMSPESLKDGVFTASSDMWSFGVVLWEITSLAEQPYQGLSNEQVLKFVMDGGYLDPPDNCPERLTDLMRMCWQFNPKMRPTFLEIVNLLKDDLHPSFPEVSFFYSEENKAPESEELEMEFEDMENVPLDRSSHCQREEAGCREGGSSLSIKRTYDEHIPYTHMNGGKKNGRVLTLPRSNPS

L6 [10] = assay: Potentiation of insulin-stimulated 2-[3H]-deoxyglucose uptake in rat L6 cells at 10 uM treated for 16 hrs followed by incubation for 3 hrs in serum free medium and insulin stimulation for 20 mins by scintillation counting analysis in presence of PI3K inhibitor wortmannin; assay type: functional, cell-based
Outline: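 L6 myotubes were given compound (10 μM) for 16 h, with or without wortmannin (50 nM). Insulin treatment followed, then glucose uptake was measured. Values are expressed as fold stimulation over basal control.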

SMILES: C=C(C)[C@@H]1CC[C@]2(C)CC[C@]3(C)[C@H](CC[C@@H]4[C@@]5(C)CC[C@H](O)C(C)(C)[C@@H]5CC[C@]43C)[C@@H]12 [LUPEOL]
- Activity (L6 [1]): 26.8%

- Activity [4]: Active
- Activity [5]: inactive
SMILES: C=C(C=O)[C@@H]1CC[C@]2(C)CC[C@]3(C)[C@H](CC[C@@H]4[C@@]5(C)CC[C@H](OC(C)=O)C(C)(C)[C@@H]5CC[C@]43C)[C@@H]12
- Activity (L6 [1]): 114.1%
- Activity (L6 [2]): Dose-dependent effect
- EC50 (L6 [2]): 5.2 µM
- Activity (L6 [3]): Active
- Activity (3T3-L1): Active
- Activity (HepG2): Active
- fold change (FC) (L6 [6]): 4.5

SMILES: C=C(CO)[C@@H]1CC[C@]2(C)CC[C@]3(C)[C@H](CC[C@@H]4[C@@]5(C)CC[C@H](OC(C)=O)C(C)(C)[C@@H]5CC[C@]43C)[C@@H]12
- Activity (L6 [1]): 22.2%

- Activity [4]: Active
- Activity [7]: Active
- Activity [8]: Active
- Activity [9]: inactive
- Activity [5]: inactive
SMILES: CC1(C)[C@@H](OC(=O)/C=C/c2ccccc2)CC[C@]2(C)[C@H]3CC[C@@H]4[C@H]5[C@H](C6C=NN(C(=O)/C=C/c7ccccc7)C6)CC[C@]5(C)CC[C@@]4(C)[C@]3(C)CC[C@@H]12 (stereo partly specified)
- Activity (L6 [1]): 107.3%
- Activity (L6 [2]): Dose-dependent effect
- EC50 (L6 [2]): 4.9 µM
- Activity (L6 [3]): Active
- Activity (3T3-L1): Active
- Activity (HepG2): Active
- Activity (L6 [10]): inactive

SMILES: CC1(C)[C@@H](O)CC[C@]2(C)[C@H]3CC[C@@H]4[C@H]5[C@H]([C@@H](C=O)C(O)c6ccccc6)CC[C@]5(C)CC[C@@]4(C)[C@]3(C)CC[C@@H]12 (stereo partly specified)
- Activity (L6 [1]): 6.4%

SMILES: C=CC1=COC[C@@H]1[C@@H]1CC[C@]2(C)CC[C@]3(C)[C@H](CC[C@@H]4[C@@]5(C)CC[C@H](OC(C)=O)C(C)(C)[C@@H]5CC[C@]43C)[C@@H]12
- Activity (L6 [1]): 2.1%

SMILES: CN(CCOc1ccc(CC2SC(=O)NC2=O)cc1)c1ccccn1 (stereo unspecified) [ROSIGLITAZONE]
- Activity (L6 [1]): 112.4%
- EC50 (L6 [2]): 4.8 µM

- Activity [4]: Active
- Activity [5]: inactive
SMILES: C=C(C=O)[C@@H]1CC[C@]2(C)CC[C@]3(C)[C@H](CC[C@@H]4[C@@]5(C)CC[C@H](OC(=O)/C=C/c6ccccc6)C(C)(C)[C@@H]5CC[C@]43C)[C@@H]12
- Activity (L6 [1]): 98.3%
- Activity (L6 [2]): Dose-dependent effect
- EC50 (L6 [2]): 6.2 µM
- Activity (L6 [3]): Active
- Activity (3T3-L1): Active
- Activity (HepG2): Active

SMILES: C#CCOCC(=C)[C@@H]1CC[C@]2(C)CC[C@]3(C)[C@H](CC[C@@H]4[C@@]5(C)CC[C@H](OC(C)=O)C(C)(C)[C@@H]5CC[C@]43C)[C@@H]12
- Activity (L6 [1]): 19.2%

SMILES: C=C(C=O)[C@@H]1CC[C@]2(C)CC[C@]3(C)[C@H](CC[C@@H]4[C@@]5(C)CC[C@H](O)C(C)(C)[C@@H]5CC[C@]43C)[C@@H]12
- Activity (L6 [1]): 173.1%
- Activity (L6 [2]): Dose-dependent effect
- EC50 (L6 [2]): 4.2 µM
- Activity (L6 [3]): Active
- Activity [4]: Active
- Activity [7]: Active
- Activity [8]: Active
- Activity [9]: inactive
- Activity [5]: inactive
- Activity (3T3-L1): Active
- Activity (HepG2): Active
- Activity (L6 [10]): inactive

SMILES: C=C(C=O)[C@@H]1CC[C@]2(C)CC[C@]3(C)[C@H](CC[C@@H]4[C@@]5(C)CC[C@H](OC(=O)CCc6ccc(Cl)cc6)C(C)(C)[C@@H]5CC[C@]43C)[C@@H]12
- Activity (L6 [1]): 0.5%

SMILES: CC1(C)[C@@H](OC(=O)CCc2ccc(Cl)cc2)CC[C@]2(C)[C@H]3CC[C@@H]4[C@H]5[C@H]([C@H]6C=NN(C(=O)CCc7ccc(Cl)cc7)C6)CC[C@]5(C)CC[C@@]4(C)[C@]3(C)CC[C@@H]12
- Activity (L6 [1]): 2.8%

SMILES: CC1(C)[C@@H](O)CC[C@]2(C)[C@H]3CC[C@@H]4[C@H]5[C@H]([C@H]6C=NOC6c6ccccc6)CC[C@]5(C)CC[C@@]4(C)[C@]3(C)CC[C@@H]12 (stereo partly specified)
- Activity (L6 [1]): 13.2%

SMILES: CC(C)C(Br)C(=O)O[C@H]1CC[C@]2(C)[C@H]3CC[C@@H]4[C@H]5[C@H]([C@H]6C=NN(C(=O)C(Br)C(C)C)C6)CC[C@]5(C)CC[C@@]4(C)[C@]3(C)CC[C@H]2C1(C)C (stereo partly specified)
- Activity (L6 [1]): 8.4%

SMILES: C=CCOCC(=C)[C@@H]1CC[C@]2(C)CC[C@]3(C)[C@H](CC[C@@H]4[C@@]5(C)CC[C@H](OC(C)=O)C(C)(C)[C@@H]5CC[C@]43C)[C@@H]12
- Activity (L6 [1]): 8.5%

SMILES: C=C(C=O)[C@@H]1CC[C@]2(C)CC[C@]3(C)[C@H](CC[C@@H]4[C@@]5(C)CC[C@H](OC(=O)C(Br)C(C)C)C(C)(C)[C@@H]5CC[C@]43C)[C@@H]12 (stereo partly specified)
- Activity (L6 [1]): 3.1%

SMILES: CC(=O)O[C@H]1CC[C@]2(C)[C@H]3CC[C@@H]4[C@H]5[C@H]([C@@H]6C=COC6)CC[C@]5(C)CC[C@@]4(C)[C@]3(C)CC[C@H]2C1(C)C
- Activity (L6 [1]): 3.6%

SMILES: CC1(C)[C@@H](O)CC[C@]2(C)[C@H]3CC[C@@H]4[C@H]5[C@H]([C@H]6C=NNC6)CC[C@]5(C)CC[C@@]4(C)[C@]3(C)CC[C@@H]12
- Activity (L6 [1]): 16.1%

— ChEMBL document CHEMBL3286380, “Design and synthesis of lupeol analogues and their glucose uptake stimulatory effect in L6 skeletal muscle cells” (Bioorg Med Chem Lett, 2014)
